Measured values from different studies.
Read-out: cell growth or viability

O=C(NO)c1ccc(Cn2cnc3c(Nc4ccc(Cl)cc4)ncnc32)cc1 — IC50 (Raji; MTT; 72 h): 0.36 µM
Cc1cccc(N=C2C(=O)N(Cc3ccccc3)c3ccccc32)c1 — IC50 (HCT-116; MTT; 48 h): 2.72 µM
COc1cccc(NC(=O)Nc2nc3cc(-c4ccc5ncn(CCN6CCOCC6)c(=O)c5c4)ccc3s2)c1 — IC50 (PC-9; MTT; 72 h): > 20 µM
O=C1CCC(N2C(=O)c3cccc4c(Cc5ccc(CN6CCNCC6)cc5)ccc2c34)C(=O)N1 (stereo not shown) — IC50 (NCI-H929): 0.00073 µM
O=C(NO)c1ccc(Cn2cnc3c(Nc4cccc([N+](=O)[O-])c4)ncnc32)cc1 — IC50 (Raji; MTT; 72 h): 0.3 µM
COc1cccc2c1C(=O)c1c(O)c3c(c(O)c1C2=O)C[C@@](O)(C(=O)CO)C[C@@H]3O[C@H]1C[C@H](N)[C@H](O)[C@H](C)O1 — IC50 (DOHH-2; 96 h): 10 µM
O=C(Nc1nc2cc(-c3ccc4ncn(Cc5ccccc5)c(=O)c4c3)ccc2s1)NC1CCCCC1 — IC50 (PC-9; MTT; 72 h): > 20 µM
Cc1nc(Nc2ncc(C(=O)Nc3c(C)cccc3Cl)s2)cc(N2CC[C@H](O)C2)n1 — IC50 (Raji; ATP luminescence; 72 h): > 10 µM
Cc1cc(C)cc(NC(=O)Nc2nc3cc(-c4ccc5ncn(Cc6ccccc6)c(=O)c5c4)ccc3s2)c1 — IC50 (PC-9; MTT; 72 h): > 20 µM
O=C1CCC(N2C(=O)c3cccc4c(Cc5ccc(CN6CCNCC6)nc5)ccc2c34)C(=O)N1 (stereo not shown) — IC50 (NCI-H929): 0.0135 µM
O=C(Nc1ccc(Br)cc1)Nc1nc2cc(-c3ccc4ncn(Cc5ccccc5)c(=O)c4c3)ccc2s1 — IC50 (PC-9; MTT; 72 h): > 20 µM
CC(C)(O)C(=O)N1CCC(n2cc(Cc3ccc4c5c(cccc35)C(=O)N4C3CCC(=O)NC3=O)cn2)CC1 (stereo not shown) — IC50 (NCI-H929): 0.00019 µM
CCCC(=O)Nc1nc2cc(-c3ccc4ncn(Cc5ccccc5)c(=O)c4c3)ccc2s1 — IC50 (PC-9; MTT; 72 h): > 20 µM
Nc1cccc2c1CN(C1CCC(=O)NC1=O)C2=O (stereo not shown) — IC50 (NCI-H929): > 0.05 µM
COc1ccc(NC(=O)Nc2nc3cc(-c4ccc5ncn(CCN(C)C)c(=O)c5c4)ccc3s2)cc1 — IC50 (PC-9; MTT; 72 h): > 20 µM
O=C1CCC(N2Cc3c(OCc4ccc(CN5CCNCC5)cc4)cccc3C2=O)C(=O)N1 (stereo not shown) — IC50 (NCI-H929): 0.0204 µM
COc1cc(C2C3=C(Nc4nc(SC)[nH]c(=O)c42)c2ccccc2C3=O)ccc1O (stereo not shown) — IC50 (SK-OV-3; MTT; 72 h): > 1000 µM
Nc1ccccc1NC(=O)c1ccc(Cn2cnc3c(Nc4ccc(Cl)cc4)ncnc32)cc1 — IC50 (Raji; MTT; 72 h): 0.11 µM
Cc1ccc(NC(=O)Nc2nc3cc(-c4ccc5ncn(Cc6ccccc6)c(=O)c5c4)ccc3s2)cc1 — IC50 (PC-9; MTT; 72 h): > 20 µM
O=C1CCC(N2C(=O)c3cccc4c(Cc5cnn(C6CCNCC6)c5)ccc2c34)C(=O)N1 (stereo not shown) — IC50 (NCI-H929): 0.00016 µM
O=C(NO)c1ccc(Cn2cnc3c(Nc4ccc(F)c(Cl)c4)ncnc32)cc1 — IC50 (Raji; MTT; 72 h): 0.87 µM
O=C1C(=Nc2ccccc2I)c2ccccc2N1Cc1cccc(Cl)c1 — IC50 (HCT-116; MTT; 48 h): 4.86 µM
